Measured values taken from publication PMC11094580 (EFSA Journal, 2024).
“Also recorded” adds a separate entry of the source. Like-named read-outs stand apart in the source and are kept apart here.

Assays:
[1] = ref Kanaze et al. (2007), cited from earlier work
[2] = test system: Wistar rats; assay: 28-day dose range-finding oral toxicity study in Wistar rats; assay type: in vivo, rat
How it was run: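 Test compound given by gavage at 1000 to 5000 mg/kg bw per day; haematology, clinical chemistry and organ weights, including uterus weight, were recorded.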

[3] = test system: CYP2C19; details: ref Lu et al. (2011); cited from earlier work
[4] = test system: CYP450 isoforms; details: read-out: IC50 or Ki values; certain CYP450 isoforms; ref Lu et al. (2011); cited from earlier work
[5] = test system: Sprague Dawley rats; assay: Extended one-generation reproductive toxicity; assay type: in vivo, rat
[6] = test system: Wistar rats; details: ref Selvam and Kaliyaperumal (2015), cited from earlier work
[7] = 24 h urine, ref Aschoff et al. (2016), cited from earlier work
[8] = 10 h post dosing; ref Felgines et al. (2000); cited from earlier work
[9] = test system: CYP2C9; details: ref Lu et al. (2011); cited from earlier work
[10] = test system: CYP2D6; details: concentrations up to 10 μM; ref Lu et al. (2011); cited from earlier work
[11] = test system: CYP3A4; details: testosterone (10 μM); ref Lu et al. (2011); cited from earlier work
[12] = test system: CYP2B6; details: concentrations up to 10 μM; ref Lu et al. (2011); cited from earlier work
[13] = human volunteers; ref Documentation provided to EFSA No. 4; cited from earlier work
[14] = test system: Sprague Dawley rats; assay: Dose range-finding study for the EOGRT study, dietary; assay type: in vivo, rat
[15] = test system: Wistar rats; assay: In vivo micronucleus assay in peripheral blood; parameters: species or system rat
[16] = Stability in solution; assay type: physicochemical
How it was run: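 Test compound was dissolved at 10 g per 100 g propylene glycol and stored at 25 ± 2°C and 60 ± 5% RH, with sampling at 1, 2, 3 and 4 months; recovery was the read-out. Separately, aqueous buffer solutions (50 mg/kg) at pH 3, 5 and 7 were incubated at 90°C as accelerated testing.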

[17] = ref Bugianesi et al. (2002), cited from earlier work
[18] = test system: Wistar rats; details: 200 mg/kg bw per day, 20 weeks, gavage, male rats; ref Ganapathy et al. (2008); cited from earlier work
[19] = test system: ERβ and ERα; details: in vitro; ref Helle et al. (2015); cited from earlier work
[20] = test system: Salmonella typhimurium (TA98, TA100, TA102, TA1535, TA1537) and E. coli WP2uvrA; assay: Bacterial reverse mutation assay; assay type: cell-based; details: for concentration with reduction in growth of bacterial background lawns: plate incorporation; for concentration with reduction of bacterial background lawns: pre-incubation
[21] = test system: quinine metabolism in human liver microsomes; details: substrate quinine; ref Fasinu et al. (2013), Ho et al. (2001); cited from earlier work
[22] = test system: Bifidobacterium longum R0175; details: 25 μg/mL, cultures of B. longum; ref Pereira‐Caro et al. (2016); cited from earlier work
[23] = biological target: simvastatin metabolism in rat liver microsomes; details: ref Ubeaud et al. (1999); cited from earlier work
[24] = F1 C1A females, high‐dose group

SMILES: O=C1CC(c2ccc(O)cc2)Oc2cc(O)cc(O)c21 (centres unmarked) [naringenin, 4H‐1‐Benzopyran‐4‐one, 2,3‐dihydro‐5,7‐dihydroxy‐2‐(4‐hydroxyphenyl)‐]
- Cmax ([1]; single oral 135 mg (496 μmol) capsule): 7.5 µM
- cumulative urinary excretion, percentage of administered dose ([1]; single oral 135 mg capsule, 24 h after dosing): 5.81 ± 0.81%
- T max (time of peak plasma level) ([1]; single oral 135 mg capsule): 4 h
- time of first appearance in plasma after dosing ([1]; single oral 135 mg capsule): 20 min
- Half-life of elimination (plasma) ([1]; single oral 135 mg capsule, listed as NAR‐A): T ½ ~ 2.3 h
- uterus weight ([2]; gavage 28 days): no effects on uterus weight
- Mortality ([2]; gavage, doses from 1000 to 5000 mg/kg bw per day): Mortality was observed at the highest dose tested
- IC50 [3]: < 5 µM
- IC50 [4]: ~10 µM
- Absolute organ weight ([5]; F1 C1A females): ↑ G3, G4 thymus; also recorded: ↑ G4 spleen and iliac lymph nodes
- Thyroid hormone levels: T4 ([5]; F1 C1A females): T4: –
- increase in mean platelet count [5, 24]: 25%
- mean platelet count [5, 24]: 1138.20 × 10^3 cells/μL
- Absolute organ weight ([5]; F1 C1A males): ↓ G2 and G3 testes and iliac lymph nodes; also recorded: ↓ G4 iliac lymph nodes
- Lymphocyte typing (spleen): T helper cells (CD4+) ([5]; F1 C1A males): T helper cells (CD4+): ↑ G2, G3 and G4, no dose‐related trend
- Thyroid hormone levels: T4 ([5]; F1 C1A males): T4: –
- Thyroid hormone levels: TSH ([5]; F1 C1A males): TSH: –
- Absolute organ weight ([5]; F1 C1B females): ↑ G4 thymus; also recorded: ↑ G3 uterus with cervix
- Absolute organ weight ([5]; F1 C1B males): ↑ G3 thymus
- Absolute organ weight ([5]; F1 pups (surplus) females, PND 21): PND 21: ↓ G2 spleen; ↑ G3 spleen; ↓ G2 brain
- Absolute organ weight ([5]; F1 pups (surplus) males, PND 21): PND 21: ↑ G3 spleen
- reduction of anogenital distance (AGD) ([5]; F1 pups, PND4, highest dose females): 4%
- decreased normal sperm ([5]; F1‐C1A cohort): ~ 1%
- increased sperm with abnormalities ([5]; F1‐C1A cohort): 50%
- increase of thymus gland weight ([5]; F1‐C1A females, highest dose group): 24%
- reduction of daily sperm production ([5]; F1‐C1A males, high dose): 2%
- reduction of daily sperm production ([5]; F1‐C1A males, low dose): 7%
- decrease of absolute iliac lymph node weight ([5]; F1‐C1A males, mid dose): 30%
- mean pre-coital interval ([5]; F1‐CB cohort, G3): 7.6 days
- change in mean pup weight ([5]; F2, PND 1, males, group G4‐C1B): −4%
- change in mean pup weight ([5]; F2, PND 4, females, group G4‐C1B): −8%
- change in mean pup weight ([5]; F2, PND 14, females, group G3‐C1B): −5%
- change in mean pup weight ([5]; F2, PND 14, females, group G4‐C1B): −5%
- oestrous cycle length, increase following exposure ([5]; P females, significant in lowest and highest exposed groups): up to 6%
- mean pre-coital interval ([5]; P generation, G4): 8 days
- decrease in mean urinary pH value ([5]; P males, high‐dose group): 12%
- increase in mean urinary specific gravity ([5]; P males, high‐dose group): 1%
- margin of exposure (MoE) ([5]; adults, chronic APET as flavouring substance, NOAEL 1320 mg/kg bw per day): 1590
- margin of exposure (MoE) ([5]; adults, chronic combined exposure incl. other food sources): 1390
- fertility indices (pregnancy, parturition and gestation) ([5]; all tested dose groups, P and F1‐C1B generations): 100%
- margin of exposure (MoE) ([5]; children, acute combined exposure): 48
- margin of exposure (MoE) ([5]; children, chronic APET as flavouring substance, NOAEL 1320 mg/kg bw per day): 630
- margin of exposure (MoE) ([5]; children, chronic combined exposure incl. other food sources): 550
- post-implantation loss ([5]; high‐dose P females): 12.6%
- NOAEL (dietary concentration) ([5]; mid‐dose): 20,000 mg/kg feed
- NOAEL ([5]; mid‐dose, P males, pre‐cohabitation period): 1320 mg/kg bw per day
- LD50 ([6]; Gavage, M, 10/group, arithmetic method): 340 mg/kg bw
- LD50 ([6]; rats, considered not reliable by the Panel): about 330 mg/kg bw
- proportion of naringenin excreted in the urine ([7]; after orange fruit (400 g)): 12.9%
- proportion of naringenin excreted in the urine ([7]; after pasteurised orange juice (719 g)): 20.3%
- naringenin in caecal contents [8]: 15 μmol/caecum
- IC50 [9]: < 5 µM
- inhibition [10]: No appreciable inhibition
- inhibition [12]: No appreciable inhibition
- glucuronic acid and sulfate conjugates as share of the dose [13]: ~ 20 % of the dose
- mean pre-coital interval ([14]; 20,000 mg/kg feed (G3)): 7.6 days
- clinical signs, mortality, morbidity ([14]; all dose groups): No clinical signs of toxicity, no mortality or morbidity
- dose up to which no toxicity was produced ([14]; females): ≤ 2724 mg/kg bw per day
- dose up to which no toxicity was produced ([14]; males): ≤ 2205 mg/kg bw per day
- dietary concentration up to which no toxicity was produced ([14]; males 29 days, females 51–62 days): up to 25,000 mg/kg feed
- % MNPCE frequency ([15]; 500 mg/kg bw per day): 0.06 ± 0.01%
- % MNPCE frequency ([15]; 2000 mg/kg bw per day): 0.06 ± 0.02%
- maximum tolerated dose (MTD) ([15]; gavage at 0, 24 and 45 h, male and female rats): 2000 mg/kg bw per day
- % MNPCE frequency ([15]; mid‐dose (1000 mg/kg bw per day), male rats, blood 3 h after last administration): 0.08 ± 0.01%
- time stable when dissolved in propylene glycol ([16]; 25 ± 2°C, 60 ± 5% RH): at least 4 months
- time for which stability was demonstrated ([16]; aqueous buffer solutions (50 mg/kg) pH 3, 5, 7 at 90°C): up to 8 h
- C max ([17]; 3.8 mg (14 μmol), tomato paste/oil): 32 ± 8 ng/mL
- unconjugated naringenin in plasma ([17]; 3.8 mg, tomato paste test meal): did not find unconjugated naringenin in plasma samples
- Plasma half-life ([17]; 3.8 mg, tomato paste/oil): Decline by 2 h and later
- assessed biochemical parameters in stomach and liver [18]: no significant effects
- affinity for oestrogen receptors [19]: stronger affinity with ERβ than ERα
- Result ([20]; Experiment 1: 1.5–5000 μg/plate (+/− S9, plate incorporation)): Negative
- Result ([20]; Experiment 2: 1.5–5000 μg/plate (+/− S9, pre‐incubation)): Negative
- frequency of revertant colonies ([20]; TA102, 50 μg/plate, absence of S9‐mix): 262 ± 23.8
- IC50 [21]: 139 to 188 µM
- Recovery [22]: 88%
- Ki [23]: 30 µM
